From ChEMBL document CHEMBL1142699 (J Med Chem, 2005)
Numbered stars: 1 amine (or outer) side, 2 acyl side, 3 side chain; on linkers, the order of the positions; unused ones are H or OH. Square brackets hold non-standard residues; d marks the D form. Peptide text beside a SMILES is read from it. * marks the point of attachment. X1 = N[C@@H](Cc1ccccc1)CN(CC(=O)[*:2])[*:1]; Phe(4-F) = N[C@@H](Cc1ccc(F)cc1)C(=O)O; N(NH2)2 = NN(N)*; NHNH2 = NN*

Assays:
[1] = target: Nociceptin receptor (Cavia porcellus) (UniProt P47748); assay: Antagonistic potency against N/OFQ in electrically evoked contractions of guinea pig ileum at 1 uM; type: functional, tissue-based
Sequence of Nociceptin receptor (Cavia porcellus) (P47748 whole entry): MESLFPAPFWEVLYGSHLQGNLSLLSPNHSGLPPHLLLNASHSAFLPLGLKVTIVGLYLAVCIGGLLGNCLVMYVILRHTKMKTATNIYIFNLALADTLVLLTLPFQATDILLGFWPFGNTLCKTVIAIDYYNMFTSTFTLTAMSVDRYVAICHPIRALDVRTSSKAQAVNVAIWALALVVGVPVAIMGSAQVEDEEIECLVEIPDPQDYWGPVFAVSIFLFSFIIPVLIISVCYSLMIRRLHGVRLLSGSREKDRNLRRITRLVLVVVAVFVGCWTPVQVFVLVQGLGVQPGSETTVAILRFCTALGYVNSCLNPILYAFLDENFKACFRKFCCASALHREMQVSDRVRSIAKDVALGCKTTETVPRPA

[2] = target: Nociceptin receptor (Cavia porcellus) (UniProt P47748); assay: Inhibition of electrically evoked contraction of guinea pig ileum; Effect evident only in some tissues; type: functional, tissue-based; settings: filed as agonist
[3] = target: Nociceptin receptor (Mus musculus) (UniProt P35377); assay: Inhibition of electrically evoked contraction of mouse vas deferens; Effect evident only in some tissues; type: functional; settings: filed as agonist
Sequence of Nociceptin receptor (Mus musculus) (P35377 whole entry): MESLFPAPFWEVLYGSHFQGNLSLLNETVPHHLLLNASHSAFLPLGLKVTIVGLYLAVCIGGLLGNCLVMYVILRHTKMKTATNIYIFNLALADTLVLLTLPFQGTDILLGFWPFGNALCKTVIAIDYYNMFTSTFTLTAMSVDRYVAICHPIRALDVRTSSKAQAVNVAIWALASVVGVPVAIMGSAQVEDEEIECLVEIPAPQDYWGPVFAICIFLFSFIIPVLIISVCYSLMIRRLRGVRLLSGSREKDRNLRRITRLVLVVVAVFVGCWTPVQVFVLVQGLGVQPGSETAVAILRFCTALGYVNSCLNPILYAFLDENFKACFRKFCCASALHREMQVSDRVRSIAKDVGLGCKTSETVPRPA

[4] = target: Nociceptin receptor (Mus musculus) (UniProt P35377); assay: Antagonistic potency against N/OFQ in electrically evoked contraction of mouse vas deferens at 1 uM; type: functional, tissue-based
Outline: (§1)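 Male Swiss mice (25-30 g). Vas deferens in 5 mL baths of Mg2+-free Krebs at 33 °C, 0.3 g tension, field-stimulated with supramaximal 1 ms pulses at 0.05 Hz, isotonic recording.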

[5] = target: Nociceptin receptor (Cavia porcellus) (UniProt P47748); assay: Maximal inhibition of electrically evoked contraction of guinea pig ileum; Effect evident only in some tissues; type: functional, tissue-based; settings: filed as agonist
[6] = target: Nociceptin receptor (Mus musculus) (UniProt P35377); assay: Maximal inhibition of electrically evoked contraction of mouse vas deferens; Effect evident only in some tissues; type: functional; settings: filed as agonist
[7] = target: T1, Nociceptin receptor (Homo sapiens, UniProt P41146); assay: Agonist potency against GTPgammaS binding in CHO cell membranes expressing the human NOP receptor (CHOhNOP)
T1 sequence (P41146 whole entry): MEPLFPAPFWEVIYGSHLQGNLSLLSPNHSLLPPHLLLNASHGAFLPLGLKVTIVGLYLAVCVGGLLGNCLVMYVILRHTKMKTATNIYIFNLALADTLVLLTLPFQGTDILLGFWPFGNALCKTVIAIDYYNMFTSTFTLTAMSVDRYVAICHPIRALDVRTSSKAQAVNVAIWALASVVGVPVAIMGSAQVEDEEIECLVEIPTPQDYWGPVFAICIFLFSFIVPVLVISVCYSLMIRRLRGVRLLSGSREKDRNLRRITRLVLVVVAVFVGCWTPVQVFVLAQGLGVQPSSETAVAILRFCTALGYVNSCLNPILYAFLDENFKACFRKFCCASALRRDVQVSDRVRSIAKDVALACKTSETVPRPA

[8] = target: T1, Nociceptin receptor; assay: Receptor binding affinity for recombinant human N/OFQ peptide receptor (NOP) expressed in chinese hamster ovary cells; type: cell-based, CHO
[9] = target: T1, Nociceptin receptor; assay: Inhibition of forskolin stimulated cAMP levels in CHO cells expressing the human NOP receptor (CHOhNOP)
[10] = target: Nociceptin receptor (Mus musculus) (UniProt P35377); assay: Antagonistic potency against N/OFQ in electrically evoked contraction of mouse vas deferens at 0.1 uM; type: functional, tissue-based; outline: as §1
[11] = target: Nociceptin receptor (Mus musculus) (UniProt P35377); assay: Maximal inhibition of electrically evoked contraction of mouse vas deferens; type: functional, tissue-based
[12] = target: Nociceptin receptor (Cavia porcellus) (UniProt P47748); assay: Maximal inhibition of electrically evoked contraction of guinea pig ileum; type: functional, tissue-based
[13] = target: Nociceptin receptor (Cavia porcellus, UniProt P47748); assay: Inhibition of electrically evoked contraction of guinea pig ileum; type: functional, tissue-based
Sequence of Nociceptin receptor (Cavia porcellus, UniProt P47748) (P47748 whole entry): as the sequence (P47748 whole entry) above
Outline: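 Guinea pig ileum from albino animals (250-300 g), in Krebs at 37 °C under 0.3 g resting tension. Field-stimulated with 1 ms supramaximal pulses at 0.05 Hz; twitches recorded isotonically. After ~1 h equilibration, cumulative concentration-response curves in 0.5 log steps. […] 5-8 experiments.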

[14] = target: Nociceptin receptor (Mus musculus, UniProt P35377); assay: Inhibition of electrically evoked contraction of mouse vas deferens; type: functional
Sequence of Nociceptin receptor (Mus musculus, UniProt P35377) (P35377 whole entry): as the sequence (P35377 whole entry) above
Outline: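 Vas deferens from male Swiss mice (25-30 g), in Mg2+-free Krebs at 33 °C under 0.3 g resting tension. Field-stimulated with 1 ms supramaximal pulses at 0.05 Hz; twitches recorded isotonically. After ~1 h equilibration, cumulative concentration-response curves in 0.5 log steps. […] 5-8 experiments.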

Row | Compound | pKb [1] | Log EC50 [2] | Activity [3] | pKb [4] | Emax [5] | Emax [6] | EC50 [7] [nM] | Ki [8] [nM] | EC50 [9] [nM] | pKb [10] | pKb ([10]; Cavia porcellus) | Emax [11] [%] | Emax [12] [%] | EC50 [13] [nM] | EC50 [14] [nM]
1 | CC(C)C[C@H](NC(=O)[C@H](CCCCN)NC(=O)[C@H](CCCN=C(N)N)NC(=O)[C@H](C)NC(=O)[C@H](CO)NC(=O)[C@H](CCCCN)NC(=O)[C@H](CCCN=C(N)N)NC(=O)[C@H](C)NC(=O)CNC(=O)[C@@H](NC(=O)[C@H](Cc1ccc(F)cc1)NC(=O)CNC(=O)CNC(=O)CNCc1ccccc1)[C@@H](C)O)C(=O)N[C@@H](C)C(=O)N[C@@H](CC(N)=O)C(=O)N[C@@H](CCC(N)=O)C(N)=O | 7.16 | Agonist | Agonist | 6.61 | Agonist | Agonist | – | – | – | – | – | – | – | – | –
2 | C[C@H](NC(=O)CNC(=O)[C@@H](NC(=O)[C@H](Cc1ccccc1)NC(=O)CNC(=O)CNC[C@@H](N)Cc1ccccc1)[C@@H](C)O)C(=O)N[C@@H](CCCN=C(N)N)C(=O)N[C@@H](CCCCN)C(=O)N[C@@H](CO)C(=O)N[C@@H](C)C(=O)N[C@@H](CCCN=C(N)N)C(=O)N[C@@H](CCCCN)C(=O)N[C@@H](CCCN=C(N)N)C(=O)N[C@@H](CCCCN)C(=O)N[C@@H](CC(N)=O)C(=O)N[C@@H](CCC(=O)N(N)N)C(=O)NN (H-[X1]GFTGARKSARKRKNE(N(NH2)2)-NHNH2) | 7.47 | Agonist | Agonist | 8.04 | Agonist | Agonist | – | – | – | – | – | – | – | – | –
3 | CC(C)C[C@H](NC(=O)[C@H](CCCCN)NC(=O)[C@H](CCCN=C(N)N)NC(=O)[C@H](C)NC(=O)[C@H](CO)NC(=O)[C@H](CCCCN)NC(=O)[C@H](CCCN=C(N)N)NC(=O)[C@H](C)NC(=O)CNC(=O)[C@@H](NC(=O)[C@H](Cc1ccccc1)NC(=O)CNC(=O)CNC[C@@H](N)Cc1ccccc1)[C@@H](C)O)C(=O)N[C@@H](C)C(=O)N[C@@H](CC(N)=O)C(=O)N[C@@H](CCC(N)=O)C(N)=O (H-[X1]GFTGARKSARKLANQ-NH2) | 6.65 | Agonist | Agonist | 7.17 | Agonist | Agonist | 5.25 | 0.129 | 0.759 | – | – | – | – | – | –
4 | CC(C)C[C@H](NC(=O)[C@H](CCCCN)NC(=O)[C@H](CCCN=C(N)N)NC(=O)[C@H](C)NC(=O)[C@H](CO)NC(=O)[C@H](CCCCN)NC(=O)[C@H](CCCN=C(N)N)NC(=O)[C@H](C)NC(=O)CNC(=O)[C@@H](NC(=O)[C@H](Cc1ccc(F)cc1)NC(=O)CNC(=O)CNC[C@@H](N)Cc1ccccc1)[C@@H](C)O)C(=O)N[C@@H](C)C(=O)N[C@@H](CC(N)=O)C(=O)N[C@@H](CCC(N)=O)C(N)=O (H-[X1]G[Phe(4-F)]TGARKSARKLANQ-NH2) | 8.32 | Agonist | Agonist | 7.9 | Agonist | Agonist | 0.813 | 0.0479 | 0.479 | – | – | – | – | – | –
5 | C[C@H](NC(=O)CNC(=O)[C@@H](NC(=O)[C@H](Cc1ccc(F)cc1)NC(=O)CNC(=O)CNC[C@@H](N)Cc1ccccc1)[C@@H](C)O)C(=O)N[C@@H](CCCN=C(N)N)C(=O)N[C@@H](CCCCN)C(=O)N[C@@H](CO)C(=O)N[C@@H](C)C(=O)N[C@@H](CCCN=C(N)N)C(=O)N[C@@H](CCCCN)C(=O)N[C@@H](CCCN=C(N)N)C(=O)N[C@@H](CCCCN)C(=O)N[C@@H](CC(N)=O)C(=O)N[C@@H](CCC(=O)N(N)N)C(=O)NN (H-[X1]G[Phe(4-F)]TGARKSARKRKNE(N(NH2)2)-NHNH2) | – | Agonist | – | – | Agonist | – | – | – | – | 9.2 | 8.48 | 53 | – | – | –
6 | C[C@H](NC(=O)CNC(=O)[C@@H](NC(=O)[C@H](Cc1ccccc1)NC(=O)CNC(=O)CNC(=O)[C@@H](N)Cc1ccccc1)[C@@H](C)O)C(=O)N[C@@H](CCCN=C(N)N)C(=O)N[C@@H](CCCCN)C(=O)N[C@@H](CO)C(=O)N[C@@H](C)C(=O)N[C@@H](CCCN=C(N)N)C(=O)N[C@@H](CCCCN)C(=O)N[C@@H](CCCN=C(N)N)C(=O)N[C@@H](CCCCN)C(=O)N[C@@H](CC(N)=O)C(=O)N[C@@H](CCC(=O)N(N)N)C(=O)NN | – | – | – | – | – | – | – | – | – | – | – | 95 | 52 | – | –
7 | C[C@H](NC(=O)CNC(=O)[C@@H](NC(=O)[C@H](Cc1ccccc1)NC(=O)CNC(=O)CNC[C@@H](N)Cc1ccccc1)[C@@H](C)O)C(=O)N[C@@H](CCCN=C(N)N)C(=O)N[C@@H](CCCCN)C(=O)N[C@@H](CO)C(=O)N[C@@H](C)C(=O)N[C@@H](CCCN=C(N)N)C(=O)N[C@@H](CCCCN)C(=O)N[C@@H](CCCN=C(N)N)C(=O)N[C@@H](CCCCN)C(=O)N[C@@H](CC(N)=O)C(=O)N[C@@H](CCC(N)=O)C(N)=O (H-[X1]GFTGARKSARKRKNQ-NH2) | – | – | – | – | – | – | 0.933 | 0.0316 | 0.24 | – | – | – | – | – | –
8 | CC(C)C[C@H](NC(=O)[C@H](CCCCN)NC(=O)[C@H](CCCN=C(N)N)NC(=O)[C@H](C)NC(=O)[C@H](CO)NC(=O)[C@H](CCCCN)NC(=O)[C@H](CCCN=C(N)N)NC(=O)[C@H](C)NC(=O)CNC(=O)[C@@H](NC(=O)[C@H](Cc1ccc(F)cc1)NC(=O)CNC(=O)CNC(=O)[C@@H](N)Cc1ccccc1)[C@@H](C)O)C(=O)N[C@@H](C)C(=O)N[C@@H](CC(N)=O)C(=O)N[C@@H](CCC(N)=O)C(N)=O | – | – | – | – | – | – | – | – | – | – | – | 92 | 56 | 1.86 | 2.57
